Data taken from ChEMBL document CHEMBL1132157 (J Med Chem, 1999).

Assays:
[1] = biological target: T1, 5-hydroxytryptamine receptor 1D (Homo sapiens, UniProt P28221); test: Agonist-induced [35S]- GTPgammaS binding in CHO cells stably transfected with 5-hydroxytryptamine 1D receptor; type: cell-based
Summary of the method: (§1)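 Membranes from thawed CHO cells with human 5-HT1D, prepared in ice-cold 20 mM Hepes/EDTA at pH 7.4, spun at 40000g. Assay buffer: 100 mM NaCl, 10 mM MgCl2, 0.1% ascorbate, 10 μM pargyline. GDP 100 μM plus drug, 20 min at 30 °C, then ice 15 min. Then 100 pM [35S]GTPγS, 30 min at 30 °C, filtration. Emax is taken as % of maximal 5-HT response; duplicates, 2–5 occasions.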

[2] = biological target: T1, 5-hydroxytryptamine receptor 1D; test: Displacement of [3H]5-HT binding to cloned human 5-hydroxytryptamine 1D receptor stably expressed in CHO cells; type: cell-based
Summary of the method: (§2)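 Membranes from thawed CHO cells with human 5-HT1B or 5-HT1D, washed in 50 mM Tris-HCl pH 7.7, preincubated 10 min at 37 °C to remove endogenous 5-HT. Buffer holds 0.1% ascorbate, 10 μM pargyline and 4 mM CaCl2. Uses 2.0 nM [3H]5-HT, 30 min at 37 °C; 10 μM 5-HT defines nonspecific binding. Filtration; IC50 by nonlinear regression; duplicates, 2–5 occasions.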

[3] = Ratio of IC50 for human 5-HT1B to human 5-HT1D receptors
[4] = biological target: T1, 5-hydroxytryptamine receptor 1D; test: Maximum stimulation of [35S]GTP-gamma-S, binding in CHO cells expressing human 5-HT-1d relative to 5-HT; type: functional, cell-based; summary of the method: as §1
[5] = biological target: 5-hydroxytryptamine receptor 1B (Homo sapiens, UniProt P28222); test: Displacement of [3H]5-HT binding to cloned 5-hydroxytryptamine 1B receptor stably expressed in CHO cells; type: cell-based; summary of the method: as §2
Sequence of 5-hydroxytryptamine receptor 1B (P28222 whole entry): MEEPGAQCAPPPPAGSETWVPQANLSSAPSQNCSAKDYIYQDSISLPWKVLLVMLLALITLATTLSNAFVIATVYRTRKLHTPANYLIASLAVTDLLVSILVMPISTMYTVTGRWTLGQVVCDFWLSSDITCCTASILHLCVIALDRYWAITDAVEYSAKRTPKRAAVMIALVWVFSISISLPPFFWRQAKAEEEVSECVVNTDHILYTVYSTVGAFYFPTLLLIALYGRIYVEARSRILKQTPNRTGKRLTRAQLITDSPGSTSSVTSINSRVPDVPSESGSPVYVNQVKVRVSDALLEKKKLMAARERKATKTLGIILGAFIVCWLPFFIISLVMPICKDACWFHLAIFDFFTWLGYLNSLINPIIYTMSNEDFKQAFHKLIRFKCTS

T1 sequence (P28221 whole entry): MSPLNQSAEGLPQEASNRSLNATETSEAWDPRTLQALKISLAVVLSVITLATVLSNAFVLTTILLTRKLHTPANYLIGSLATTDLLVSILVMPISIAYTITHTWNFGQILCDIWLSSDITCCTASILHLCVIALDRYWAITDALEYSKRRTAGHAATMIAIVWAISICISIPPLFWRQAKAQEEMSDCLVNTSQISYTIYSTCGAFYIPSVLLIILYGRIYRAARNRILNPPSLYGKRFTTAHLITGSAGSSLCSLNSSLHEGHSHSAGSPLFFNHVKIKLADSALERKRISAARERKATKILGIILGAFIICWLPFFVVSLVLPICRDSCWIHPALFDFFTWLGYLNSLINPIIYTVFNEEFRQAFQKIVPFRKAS

Row | Compound | EC50 [1] [nM] | IC50 [2] [nM] | Selectivity [3] | Efficacy [4] [%] | IC50 [5] [nM]
1 | C[C@H](O)[C@H](NC1CCN(CCCc2c[nH]c3ccc(-n4cnnc4)cc23)CC1)c1ccccc1 | 30 | 7.6 | 20 | 81 | 150
2 | CN(C1CCN(CCCc2c[nH]c3ccc(-n4cnnc4)cc23)CC1)S(=O)(=O)c1ccccc1 | – | 1.5 | 6.7 | – | 10
3 | c1ccc2c(c1)CCC2NCC1CCN(CCCc2c[nH]c3ccc(-n4cnnc4)cc23)CC1 (stereo not drawn) | 1.3 | 1.1 | 23 | 78 | 25
4 | c1cc2[nH]cc(CCN3CCCC3)c2cc1-n1cnnc1 | – | – | 9 | – | –
5 | COC[C@H](NC1CCN(CCCc2c[nH]c3ccc(-n4cnnc4)cc23)CC1)c1ccc(F)cc1 | – | 1.4 | 64 | – | 89
6 | CC(=O)Nc1ccc(C(=O)N(C)CC2CCN(CCCc3c[nH]c4ccc(-n5cnnc5)cc34)CC2)cc1 | – | 17 | 2.4 | – | 40
7 | C[C@@H](NCC1CCN(CCCc2c[nH]c3ccc(-n4cnnc4)cc23)CC1)c1ccccc1 | – | 1.4 | 10 | – | 14
8 | OC[C@H](NCC1CCN(CCCc2c[nH]c3ccc(-n4cnnc4)cc23)CC1)c1ccccc1 | – | 5.9 | 13 | – | 79
9 | c1cncc(CNC2CCN(CCCc3c[nH]c4ccc(-n5cnnc5)cc34)CC2)c1 | – | 35 | 4 | – | 140
10 | C[C@H](NCC1CCN(CCCc2c[nH]c3ccc(-n4cnnc4)cc23)CC1)c1ccccc1 | – | 4.4 | 13 | – | 58
11 | CC(C)=CCCN(C)C1CCN(CCCc2c[nH]c3ccc(-n4cnnc4)cc23)CC1 | – | 2.6 | 9.2 | – | 24
12 | O[C@H]1Cc2ccccc2C1NC1CCN(CCCc2c[nH]c3ccc(-n4cnnc4)cc23)CC1 (stereo partly drawn) | – | 37 | 8.1 | – | 300
13 | CC(=O)Nc1ccc(CCNC2CCN(CCCc3c[nH]c4ccc(-n5cnnc5)cc34)CC2)cc1 | – | 12 | 14 | – | 170
14 | c1ccc(CNC2CCN(CCCc3c[nH]c4ccc(-n5cnnc5)cc34)CC2)nc1 | – | 14 | 5.4 | – | 76
15 | CN(CC1CCN(CCCc2c[nH]c3ccc(-n4cnnc4)cc23)CC1)C(=O)Nc1ccccc1 | – | 5.9 | 1.1 | – | 6.2
16 | CN(CC1CCN(CCCc2c[nH]c3ccc(-n4cnnc4)cc23)CC1)S(=O)(=O)c1ccccc1 | – | 1.6 | 11 | – | 18
17 | C[C@@H](NC1CCN(CCCc2c[nH]c3ccc(-n4cnnc4)cc23)CC1)c1ccccc1 | 13 | 0.4 | 88 | 90 | –

Next, values leading:

Row | EC50 [1] [nM] | IC50 [2] [nM] | Selectivity [3] | Efficacy [4] [%] | IC50 [5] [nM] | Compound
18 | – | 270 | > 37 | – | > 10000 | O=C(c1ccc(F)cc1)C1CCN(CCn2c(=O)[nH]c3ccccc3c2=O)CC1 [KETANSERIN]
19 | 1.7 | – | 85 | 95 | – | OC[C@H](NC1CCN(CCCc2c[nH]c3ccc(-n4cnnc4)cc23)CC1)c1ccccc1
20 | 7.4 | 4.1 | 98 | 77 | 400 | OC[C@H](NC1CCN(CCCc2c[nH]c3ccc(-n4cncn4)cc23)CC1)c1ccccc1
21 | 4.7 | 1.9 | 220 | 65 | 410 | c1ccc(C2CCCCN2C2CCN(CCCc3c[nH]c4ccc(-n5cnnc5)cc34)CC2)cc1 (stereo not drawn)
22 | 5.6 | 1.6 | 18 | 101 | 28 | c1ccc(CNCC2CCN(CCCc3c[nH]c4ccc(-n5cnnc5)cc34)CC2)cc1
23 | – | 18 | 7.8 | – | 140 | CN(Cc1ccc(S(C)(=O)=O)cc1)C1CCN(CCCc2c[nH]c3ccc(-n4cnnc4)cc23)CC1
24 | – | 0.9 | 30 | 93 | 27 | CN(Cc1ccccc1)CC1CCN(CCCc2c[nH]c3ccc(-n4cnnc4)cc23)CC1
25 | 12 | 6.2 | 10 | 73 | 60 | O=S(=O)(NCC1CCN(CCCc2c[nH]c3ccc(-n4cnnc4)cc23)CC1)c1ccccc1
26 | – | 1.7 | 1.9 | – | 3.3 | c1ccc(NCC2CCN(CCCc3c[nH]c4ccc(-n5cnnc5)cc34)CC2)nc1
27 | – | 18 | 7.8 | – | 140 | CN(C(=O)Nc1ccccc1)C1CCN(CCCc2c[nH]c3ccc(-n4cnnc4)cc23)CC1
28 | 0.8 | 0.7 | 140 | 74 | 100 | OC[C@H](NC1CCN(CCCc2c[nH]c3ccc(-n4ccnc4)cc23)CC1)c1ccccc1
29 | 2.2 | 1.2 | 62 | 72 | 74 | Oc1nc2ccccc2n1C1CCN(CCCc2c[nH]c3ccc(-n4cnnc4)cc23)CC1
30 | – | 9.3 | 9.6 | – | 89 | CN(Cc1ccco1)C1CCN(CCCc2c[nH]c3ccc(-n4cnnc4)cc23)CC1
31 | – | 43 | 6 | – | 260 | CNS(=O)(=O)Cc1ccc2[nH]cc(CCCN3CCC(N[C@H](C)c4ccccc4)CC3)c2c1
32 | – | 3.4 | 10 | – | 34 | OC[C@@H](NCC1CCN(CCCc2c[nH]c3ccc(-n4cnnc4)cc23)CC1)c1ccccc1
33 | – | 5.7 | 12 | – | 66 | CC(=O)Nc1ccc(CCN(C)C2CCN(CCCc3c[nH]c4ccc(-n5cnnc5)cc34)CC2)cc1
34 | – | 8.1 | 8.1 | – | 66 | CN(Cc1ccc(S(C)(=O)=O)cc1)CC1CCN(CCCc2c[nH]c3ccc(-n4cnnc4)cc23)CC1
35 | – | – | 67 | – | – | CN(Cc1ccccc1)C1CCN(CCCc2c[nH]c3ccc(-n4cnnc4)cc23)CC1
36 | – | 22 | 12 | – | 260 | CN(CC1CC1)C1CCN(CCCc2c[nH]c3ccc(-n4cnnc4)cc23)CC1
37 | – | 6 | 14 | – | 85 | CN(CC1CCN(CCCc2c[nH]c3ccc(-n4cnnc4)cc23)CC1)[C@@H](CO)c1ccccc1
38 | – | 1.5 | 8.7 | – | 13 | CN(C)C[C@H](NC1CCN(CCCc2c[nH]c3ccc(-n4cnnc4)cc23)CC1)c1ccccc1
39 | – | 12 | 5.3 | – | 63 | NC1CCN(CCCc2c[nH]c3ccc(-n4cnnc4)cc23)CC1
40 | – | 1.5 | 5.9 | – | 8.9 | CC(=O)Nc1ccc([C@@H](C)NCC2CCN(CCCc3c[nH]c4ccc(-n5cnnc5)cc34)CC2)cc1
41 | – | 19 | 5.3 | – | 100 | CC(=O)Nc1ccc(CN(C)C2CCN(CCCc3c[nH]c4ccc(-n5cnnc5)cc34)CC2)cc1
42 | – | 4.2 | 2.1 | – | 8.9 | CC(=O)Nc1ccc(CNCC2CCN(CCCc3c[nH]c4ccc(-n5cnnc5)cc34)CC2)cc1
43 | – | 20 | 16 | – | 320 | C=CCN(C)C1CCN(CCCc2c[nH]c3ccc(-n4cnnc4)cc23)CC1
